Measured values from ChEMBL document CHEMBL3259640 (J Med Chem, 2014).
The source made the active and inactive calls. No cut-off for these calls is given here.

Legend:
MDA-MB-468 [1] = experiment: Induction of mitotic abnormalities in human MDA-MB-468 cells assessed as proportion of cells displaying chromosomal misalignment at 10 nM after 48 hrs by immunofluorescent staining based microscopy (reference value: 21.4%); assay type: functional
[2] = molecular target: T1, Kinetochore protein NDC80 homolog (Homo sapiens) (UniProt O14777); experiment: Inhibition of Hec1/Nek2 interaction in human MDA-MB-468 cells assessed as reduction in Hec1 level at 100 nM by western blot analysis; assay type: cell-based
T1 sequence (whole entry): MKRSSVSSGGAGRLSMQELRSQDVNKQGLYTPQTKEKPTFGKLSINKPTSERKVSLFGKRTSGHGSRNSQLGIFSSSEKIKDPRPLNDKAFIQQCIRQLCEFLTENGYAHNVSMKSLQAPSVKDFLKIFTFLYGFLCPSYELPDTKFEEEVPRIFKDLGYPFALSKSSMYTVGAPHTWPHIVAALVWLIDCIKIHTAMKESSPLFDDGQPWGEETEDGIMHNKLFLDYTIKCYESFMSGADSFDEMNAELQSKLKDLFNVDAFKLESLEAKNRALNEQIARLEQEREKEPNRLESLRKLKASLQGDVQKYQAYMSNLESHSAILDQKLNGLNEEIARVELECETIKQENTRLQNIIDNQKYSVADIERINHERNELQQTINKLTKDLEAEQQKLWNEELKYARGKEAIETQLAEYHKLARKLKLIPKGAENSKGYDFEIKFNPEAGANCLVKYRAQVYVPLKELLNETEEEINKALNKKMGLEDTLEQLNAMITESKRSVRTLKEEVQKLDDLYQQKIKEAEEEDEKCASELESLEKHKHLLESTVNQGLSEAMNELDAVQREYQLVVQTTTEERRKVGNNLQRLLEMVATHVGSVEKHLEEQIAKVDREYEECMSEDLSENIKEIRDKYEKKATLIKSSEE
In short: (§1)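 MDA-MB-468 cells treated with compound at 100 nM, with or without MG132 at 500 nM. Lysates made in SDS sample buffer, run on SDS-PAGE and blotted to PVDF. Primary antibodies applied in 3% BSA-TBST, with HRP secondaries and enhanced chemiluminescence detection for Hec1 and Nek2.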

[3] = Oral bioavailability in Sprague-Dawley rat at 20 mg/kg compound formulated with 5% DMSO, 10% cremophor and 85% water by LC-MS/MS analysis; assay type: ADME, organism-based; conditions: in vivo
COLO 205 = experiment: Growth inhibition of human COLO205 cells; assay type: functional
MDA-MB-468 [4] = experiment: Induction of mitotic abnormalities in human MDA-MB-468 cells assessed as proportion of cells displaying multipolar spindles at 10 nM after 48 hrs by immunofluorescent staining based microscopy (reference value: […]); assay type: functional
[5] = molecular target: RAF proto-oncogene serine/threonine-protein kinase (Homo sapiens, UniProt P04049); experiment: Inhibition of C-Raf (unknown origin) assessed as [33P] incorporation in substrate by TopCount microplate scintillation counting analysis
RAF proto-oncogene serine/threonine-protein kinase, sequence (P04049 whole entry): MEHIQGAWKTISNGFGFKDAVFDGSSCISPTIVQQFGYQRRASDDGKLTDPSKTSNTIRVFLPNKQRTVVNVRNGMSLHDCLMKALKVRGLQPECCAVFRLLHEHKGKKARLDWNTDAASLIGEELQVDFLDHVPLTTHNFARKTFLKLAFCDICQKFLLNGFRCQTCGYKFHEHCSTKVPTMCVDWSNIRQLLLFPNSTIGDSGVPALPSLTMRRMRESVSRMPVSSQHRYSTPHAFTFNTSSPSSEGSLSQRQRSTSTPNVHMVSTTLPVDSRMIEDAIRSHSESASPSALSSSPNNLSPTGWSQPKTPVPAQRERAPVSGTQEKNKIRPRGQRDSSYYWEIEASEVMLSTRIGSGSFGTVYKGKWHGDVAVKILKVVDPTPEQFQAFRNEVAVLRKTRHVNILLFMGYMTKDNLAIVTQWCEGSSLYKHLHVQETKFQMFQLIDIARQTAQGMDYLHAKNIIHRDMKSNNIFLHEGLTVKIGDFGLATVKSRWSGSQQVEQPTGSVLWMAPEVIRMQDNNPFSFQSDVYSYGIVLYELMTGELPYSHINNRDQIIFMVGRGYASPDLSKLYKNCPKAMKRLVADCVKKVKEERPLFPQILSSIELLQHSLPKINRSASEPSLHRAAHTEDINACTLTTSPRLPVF

HeLa [6] = experiment: Antiproliferative activity against human HeLa cells assessed as cell viability after 96 hrs by CellTiter96 assay; assay type: functional, cell-based
[7] = molecular target: Cyclin-dependent kinase 1/cyclin B1 (Homo sapiens, UniProt P06493); experiment: Inhibition of Cdk1/cyclin B (unknown origin) assessed as [33P] incorporation in substrate by TopCount microplate scintillation counting analysis; assay type: protein-complex assay
Cyclin-dependent kinase 1/cyclin B1, sequence (P06493 whole entry): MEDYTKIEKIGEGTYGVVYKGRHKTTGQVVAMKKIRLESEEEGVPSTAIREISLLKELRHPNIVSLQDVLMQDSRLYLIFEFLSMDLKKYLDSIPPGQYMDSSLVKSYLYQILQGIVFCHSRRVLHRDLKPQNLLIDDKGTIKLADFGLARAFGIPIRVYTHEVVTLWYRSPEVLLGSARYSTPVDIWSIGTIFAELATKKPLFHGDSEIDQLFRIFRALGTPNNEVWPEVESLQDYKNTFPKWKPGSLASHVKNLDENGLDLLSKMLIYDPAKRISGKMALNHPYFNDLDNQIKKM
Cyclin-dependent kinase 1/cyclin B1, sequence (P14635 whole entry, further chain): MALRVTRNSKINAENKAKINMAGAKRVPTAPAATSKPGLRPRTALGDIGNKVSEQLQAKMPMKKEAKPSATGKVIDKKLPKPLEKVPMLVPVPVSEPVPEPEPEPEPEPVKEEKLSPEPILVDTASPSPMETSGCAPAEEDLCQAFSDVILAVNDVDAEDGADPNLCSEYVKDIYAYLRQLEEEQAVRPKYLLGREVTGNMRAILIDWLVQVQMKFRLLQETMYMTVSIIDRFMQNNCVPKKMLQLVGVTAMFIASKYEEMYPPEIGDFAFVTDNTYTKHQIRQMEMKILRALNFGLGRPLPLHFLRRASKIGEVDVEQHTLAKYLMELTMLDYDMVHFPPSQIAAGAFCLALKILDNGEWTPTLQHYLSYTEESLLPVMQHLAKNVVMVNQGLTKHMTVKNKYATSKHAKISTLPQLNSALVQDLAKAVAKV

[8] = Growth inhibition of human HuH7 cells; assay type: functional; conditions: Huh-7
T47D = experiment: Growth inhibition of human T47D cells; assay type: functional
[9] = Growth inhibition of human HAoSMC cells; assay type: cell-based
MDA-MB-231 [10] = experiment: Antitumor activity against human MDA-MB-231 cells xenografted in BALB/c nu/nu mouse assessed as tumor volume at 20 mg/kg, iv qd for 28 days relative to control; assay type: functional
In short: (§2)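 Female BALB/c nu/nu mice, 5–8 weeks old, implanted subcutaneously in the right flank with 1 × 10⁷ MDA-MB-231 cells in matrigel. Dosing began at about 100 mm³ mean tumour volume; 5 mice/group. Arms: vehicle (5% DMSO, 10% Cremophor in water) IV once daily, 20 mg/kg IV once daily, or 150 mg/kg PO twice daily, for 28 days. Caliper volumes and body weight every 2 days; T/C on day 28.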

HeLa [11] = experiment: Induction of apoptosis in human HeLa cells assessed as reduction in Bcl-2 protein expression at 1 uM after 24 to 48 hrs by western blot analysis; assay type: functional, cell-based
In short: (§3)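 HeLa cells given 1.0 μM compound, DMSO, or paclitaxel 100 nM for 24 and 48 h. Lysates made in SDS sample buffer, run on SDS-PAGE and transferred to PVDF. Blots probed for cleaved caspase-3, cleaved PARP, Bcl-2, Mcl-1 and XIAP, with actin as loading control, and detected by HRP-linked ECL.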

MDA-MB-468 [12] = experiment: Growth inhibition of human MDA-MB-468 cells; assay type: functional
[13] = Half life in rat liver microsomes at 1 uM by LC-MS/MS analysis; assay type: ADME
[14] = molecular target: Platelet-derived growth factor receptor beta (Homo sapiens, UniProt P09619); experiment: Inhibition of PDGFR-beta (unknown origin) assessed as [33P] incorporation in substrate by TopCount microplate scintillation counting analysis
[15] = Growth inhibition of human PLC/PRF/5 cells; assay type: functional
HeLa [16] = experiment: Induction of apoptosis in human HeLa cells assessed as reduction in Mcl-1 protein expression at 1 uM after 24 to 48 hrs by western blot analysis; assay type: functional, cell-based; in short: as §3
HeLa [17] = experiment: Growth inhibition of human HeLa cells; assay type: functional
[18] = molecular target: Phosphatidylinositol 4,5-bisphosphate 3-kinase catalytic subunit alpha isoform (Homo sapiens, UniProt P42336); experiment: Inhibition of PI3K alpha (unknown origin) assessed as [33P] incorporation in substrate by TopCount microplate scintillation counting analysis
[19] = molecular target: Serine/threonine-protein kinase Nek2 (Homo sapiens, UniProt P51955); experiment: Inhibition of Nek2 (unknown origin)
Serine/threonine-protein kinase Nek2, sequence (P51955 whole entry): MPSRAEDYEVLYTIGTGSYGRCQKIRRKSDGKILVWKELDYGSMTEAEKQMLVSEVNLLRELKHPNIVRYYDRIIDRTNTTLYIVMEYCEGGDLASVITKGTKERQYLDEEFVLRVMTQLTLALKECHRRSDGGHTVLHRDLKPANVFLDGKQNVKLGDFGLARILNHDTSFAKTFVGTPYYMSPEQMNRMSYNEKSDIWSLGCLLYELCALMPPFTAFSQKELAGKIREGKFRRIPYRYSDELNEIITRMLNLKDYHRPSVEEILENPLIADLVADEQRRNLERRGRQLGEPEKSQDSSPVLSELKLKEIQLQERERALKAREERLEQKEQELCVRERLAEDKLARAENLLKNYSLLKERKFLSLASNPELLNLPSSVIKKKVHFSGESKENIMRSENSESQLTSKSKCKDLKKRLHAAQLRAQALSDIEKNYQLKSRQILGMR

HeLa [20] = experiment: Induction of apoptosis in human HeLa cells assessed as increase in cleaved PARP level at 1 uM after 24 to 48 hrs by western blot analysis; assay type: functional, cell-based; in short: as §3
HeLa [21] = experiment: Induction of apoptosis in human HeLa cells assessed as increase in cleaved caspase-3 level at 1 uM after 24 to 48 hrs by western blot analysis; assay type: functional, cell-based; in short: as §3
MDA-MB-231 [22] = experiment: Antitumor activity against human MDA-MB-231 cells xenografted in BALB/c nu/nu mouse assessed as tumor volume at 150 mg/kg, po bid for 28 days administered via gavage relative to control; assay type: functional; in short: as §2
[23] = molecular target: Phosphatidylinositol 4,5-bisphosphate 3-kinase catalytic subunit beta isoform (Homo sapiens, UniProt P42338); experiment: Inhibition of PI3K beta (unknown origin) assessed as [33P] incorporation in substrate by TopCount microplate scintillation counting analysis
Phosphatidylinositol 4,5-bisphosphate 3-kinase catalytic subunit beta isoform, sequence (P42338 whole entry, canonical isoform): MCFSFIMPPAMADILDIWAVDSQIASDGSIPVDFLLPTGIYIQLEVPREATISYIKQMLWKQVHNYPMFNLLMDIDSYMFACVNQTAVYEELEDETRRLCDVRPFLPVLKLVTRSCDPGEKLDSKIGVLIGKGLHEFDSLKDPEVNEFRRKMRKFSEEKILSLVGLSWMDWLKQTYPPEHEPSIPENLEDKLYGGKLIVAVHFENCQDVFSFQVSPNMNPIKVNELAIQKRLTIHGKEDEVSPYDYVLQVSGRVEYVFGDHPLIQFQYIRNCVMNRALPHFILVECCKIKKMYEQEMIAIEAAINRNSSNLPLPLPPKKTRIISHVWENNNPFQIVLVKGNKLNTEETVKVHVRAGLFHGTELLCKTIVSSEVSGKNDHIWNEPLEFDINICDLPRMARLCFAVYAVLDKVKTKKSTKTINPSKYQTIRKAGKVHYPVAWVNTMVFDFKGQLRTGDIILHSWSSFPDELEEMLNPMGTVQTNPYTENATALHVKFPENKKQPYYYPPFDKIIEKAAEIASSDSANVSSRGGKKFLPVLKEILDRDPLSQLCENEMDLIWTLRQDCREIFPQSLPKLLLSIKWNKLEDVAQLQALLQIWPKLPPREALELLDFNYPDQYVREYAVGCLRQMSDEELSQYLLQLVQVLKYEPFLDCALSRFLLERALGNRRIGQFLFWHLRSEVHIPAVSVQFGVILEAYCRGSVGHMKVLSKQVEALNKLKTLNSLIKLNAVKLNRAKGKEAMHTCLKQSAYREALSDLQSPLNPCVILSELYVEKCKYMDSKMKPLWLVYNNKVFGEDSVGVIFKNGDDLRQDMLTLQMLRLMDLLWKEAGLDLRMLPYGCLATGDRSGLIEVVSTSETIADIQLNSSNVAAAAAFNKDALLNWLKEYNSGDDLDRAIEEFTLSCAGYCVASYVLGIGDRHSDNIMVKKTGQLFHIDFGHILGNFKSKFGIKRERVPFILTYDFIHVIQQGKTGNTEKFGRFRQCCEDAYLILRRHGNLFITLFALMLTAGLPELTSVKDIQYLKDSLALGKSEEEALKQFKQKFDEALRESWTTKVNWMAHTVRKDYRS

[24] = molecular target: T1, Kinetochore protein NDC80 homolog (Homo sapiens); experiment: Inhibition of Hec1/Nek2 interaction in human MDA-MB-468 cells assessed as induction of Nek2 degradation at 100 nM by western blot analysis in presence of 500 nM proteasome inhibition MG132; assay type: cell-based; in short: as §1
[25] = molecular target: Voltage-gated inwardly rectifying potassium channel KCNH2 (Homo sapiens, UniProt Q12809); experiment: Displacement of [3H]astemizole from human ERG after 60 mins by competitive binding assay
Voltage-gated inwardly rectifying potassium channel KCNH2, sequence (Q12809 whole entry): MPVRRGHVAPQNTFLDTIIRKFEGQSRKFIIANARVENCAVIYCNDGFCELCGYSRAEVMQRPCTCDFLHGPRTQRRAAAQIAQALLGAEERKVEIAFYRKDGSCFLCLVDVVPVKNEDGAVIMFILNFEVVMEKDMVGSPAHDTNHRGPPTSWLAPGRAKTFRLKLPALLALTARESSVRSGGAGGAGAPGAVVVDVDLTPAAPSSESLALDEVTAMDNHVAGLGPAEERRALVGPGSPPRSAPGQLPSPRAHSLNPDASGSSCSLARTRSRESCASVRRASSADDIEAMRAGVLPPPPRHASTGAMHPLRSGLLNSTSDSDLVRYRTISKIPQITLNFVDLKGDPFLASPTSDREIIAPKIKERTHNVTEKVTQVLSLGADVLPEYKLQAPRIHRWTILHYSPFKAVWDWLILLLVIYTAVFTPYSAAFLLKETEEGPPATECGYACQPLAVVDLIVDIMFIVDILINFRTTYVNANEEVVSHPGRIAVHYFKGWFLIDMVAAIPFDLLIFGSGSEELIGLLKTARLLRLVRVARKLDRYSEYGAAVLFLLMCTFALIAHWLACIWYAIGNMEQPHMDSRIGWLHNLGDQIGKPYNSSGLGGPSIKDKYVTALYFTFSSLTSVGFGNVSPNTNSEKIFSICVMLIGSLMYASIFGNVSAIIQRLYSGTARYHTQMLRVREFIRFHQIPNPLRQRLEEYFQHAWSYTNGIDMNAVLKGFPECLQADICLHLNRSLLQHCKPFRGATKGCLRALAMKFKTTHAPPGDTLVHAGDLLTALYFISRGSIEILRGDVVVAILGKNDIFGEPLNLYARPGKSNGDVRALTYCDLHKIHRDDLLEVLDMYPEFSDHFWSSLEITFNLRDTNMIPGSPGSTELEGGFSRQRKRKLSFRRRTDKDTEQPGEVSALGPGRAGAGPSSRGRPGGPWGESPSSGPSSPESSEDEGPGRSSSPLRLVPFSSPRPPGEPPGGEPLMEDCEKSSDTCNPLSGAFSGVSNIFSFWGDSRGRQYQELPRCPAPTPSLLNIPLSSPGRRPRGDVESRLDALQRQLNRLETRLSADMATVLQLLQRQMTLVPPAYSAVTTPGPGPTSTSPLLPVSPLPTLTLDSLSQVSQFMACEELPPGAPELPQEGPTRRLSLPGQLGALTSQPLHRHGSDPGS

SMILES: COc1ccc(Oc2cc(C)c(-c3csc(NC(=O)c4ccnc(F)c4)n3)c(C)c2)cc1
- Activity (MDA-MB-468 [1]): 23.9%
- inhibition [2]: Active
- bioavailability [3]: 22.7%
- GI50 (COLO 205): 35.4 nM
- Activity (MDA-MB-468 [4]): 16.9%
- IC50 [5]: > 10000 nM
- IC50 (HeLa [6]): 42.7 nM
- IC50 [7]: > 10000 nM
- GI50 [8]: 79.6 nM
- GI50 (T47D): 377 nM
- GI50 [9]: > 9000 nM
- T/C (MDA-MB-231 [10]): 32%
- inhibition (HeLa [11]): Active
- GI50 (MDA-MB-468 [12]): 29.6 nM
- half-life at 1 µM [13]: 5.67 h
- IC50 [14]: > 10000 nM
- GI50 [15]: 79.6 nM
- inhibition (HeLa [16]): Active
- GI50 (HeLa [17]): 22.8 nM
- IC50 [18]: > 10000 nM
- IC50 [19]: > 10000 nM
- Activity (HeLa [20]): Active
- Activity (HeLa [21]): Active
- T/C (MDA-MB-231 [22]): 57%
- IC50 [23]: > 10000 nM
- Activity [24]: inactive
- IC50 [25]: > 10000 nM
